Laboratory results published in ChEMBL document CHEMBL1157670, “Total synthesis and cytotoxicity evaluation of all ochratoxin A stereoisomers” (Bioorg Med Chem, 2010).

Tests used:
Type in all cases: functional, cell-based
HepG2 [1] = assay: Induction of apoptosis in human HepG2 cells assessed as caspase 3 activation after 24 hrs by fluorescence assay; settings: HepG2, 24 h
How it was run: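 Hep G2 cells seeded 2×10^4/well and made serum-free as for the other assays. Compound given at 10 nM–50 µM (1 mM methanol stock) for 24 h. Lysed on ice in 0.1% Triton X-100 buffer, pH 7.5, then centrifuged. Supernatant incubated 1 h at 37 °C with 8 µM DEVD-AFC in PIPES/CHAPS/DTT buffer. AFC fluorescence (ex 400/em 505 nm) quantified against an AFC standard and normalized to BCA protein. n = 9.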

HepG2 [2] = assay: Cytotoxicity against human HepG2 cells after 48 hrs by WST8 assay; settings: for IC50: HepG2, 48 h
How it was run: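 Hep G2 cells grown in DMEM + 10% FCS (37 °C, 8.5% CO2), seeded 4×10^3/well for 48 h, then 24 h serum-free at ~80% confluence. Compound from 1 mM methanol stock, 10 nM–50 µM, 48 h, serum-free; solvent controls. Then WST-8 for 1 h at 37 °C, absorbance 450 nm, normalized to untreated control. Triplicate, three independent passages (n = 9).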

HepG2 [3] = assay: Cytotoxicity against human HepG2 cells assessed as LDH release after 48 hrs by microplate reader method
How it was run: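 Hep G2 cells in DMEM/10% FCS, seeded 2×10^4/well, switched to serum-free after 48 h at ~80% confluence. After 24 h, compound added at 10 nM–50 µM (1 mM methanol stock) for 48 h. Cells lysed on ice with 1% Triton X-100 Tris buffer. Lysate and medium LDH read kinetically as NADH loss ([…], 10 mM pyruvate, HEPES pH 7.0) at 340 nm over 60 min at 37 °C. Released vs total LDH normalized to positive and negative controls. n = 9.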

| SMILES | EC50 (HepG2 [1]) | Activity (HepG2 [2]) | IC50 (HepG2 [2]) | Activity (HepG2 [3]) |
| --- | --- | --- | --- | --- |
| C[C@@H]1Cc2c(Cl)cc(C(=O)N[C@H](Cc3ccccc3)C(=O)O)c(O)c2C(=O)O1 [3R14R-OCHRATOXIN A] | > 10000 nM | Dose-dependent effect | 3200 nM | Dose-dependent effect |
| C[C@@H]1Cc2c(Cl)cc(C(=O)N[C@@H](Cc3ccccc3)C(=O)O)c(O)c2C(=O)O1 [3R14S-OCHRATOXIN A] | 60 nM | Dose-dependent effect | 300 nM | Dose-dependent effect |
| C[C@H]1Cc2c(Cl)cc(C(=O)N[C@H](Cc3ccccc3)C(=O)O)c(O)c2C(=O)O1 [3S14R-OCHRATOXIN A] | 3800 nM | Dose-dependent effect | 5000 nM | Dose-dependent effect |
| C[C@H]1Cc2c(Cl)cc(C(=O)N[C@@H](Cc3ccccc3)C(=O)O)c(O)c2C(=O)O1 [3S14S-OCHRATOXIN A] | 80 nM | Dose-dependent effect | 400 nM | Dose-dependent effect |
